Our source for the ED50, IC50 and LD50 values is ChEMBL document CHEMBL1123413, “Synthesis and biological evaluation of 1-(1,2-benzisothiazol-3-yl)- and (1,2-benzisoxazol-3-yl)piperazine derivatives as potential antipsychotic agents” (J Med Chem, 1986).

For data set [1], the species on record is Rattus norvegicus. The experiment in a line: Compound was tested for its ability to induce catalepsy in rats. In kind it is functional. The method, boiled down:
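Catalepsy was induced in rats with orally dosed compound as a predictor of extrapyramidal liability. ED50 (mg/kg, po) with fiducial limits by Berkson's method.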

In data set [2] the target is T1, Adrenergic receptor alpha-1 (Rattus norvegicus, UniProt P15823+P23944+P43140).
T1 sequence (P15823 whole entry): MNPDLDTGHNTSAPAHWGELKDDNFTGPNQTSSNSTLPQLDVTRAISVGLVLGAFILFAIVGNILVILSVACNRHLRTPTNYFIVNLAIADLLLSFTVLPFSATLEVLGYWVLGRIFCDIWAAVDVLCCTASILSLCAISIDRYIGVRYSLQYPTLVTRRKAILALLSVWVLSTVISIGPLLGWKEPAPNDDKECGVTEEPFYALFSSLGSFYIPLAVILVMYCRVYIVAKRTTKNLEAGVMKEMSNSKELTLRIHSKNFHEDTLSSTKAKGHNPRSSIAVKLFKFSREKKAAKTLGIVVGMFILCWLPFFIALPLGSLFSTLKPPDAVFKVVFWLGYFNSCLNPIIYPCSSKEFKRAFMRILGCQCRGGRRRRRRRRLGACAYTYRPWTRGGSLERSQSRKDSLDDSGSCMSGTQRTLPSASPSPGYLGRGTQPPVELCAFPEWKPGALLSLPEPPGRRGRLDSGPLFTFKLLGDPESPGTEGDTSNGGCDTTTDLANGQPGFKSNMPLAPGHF
T1 sequence (P23944 whole entry): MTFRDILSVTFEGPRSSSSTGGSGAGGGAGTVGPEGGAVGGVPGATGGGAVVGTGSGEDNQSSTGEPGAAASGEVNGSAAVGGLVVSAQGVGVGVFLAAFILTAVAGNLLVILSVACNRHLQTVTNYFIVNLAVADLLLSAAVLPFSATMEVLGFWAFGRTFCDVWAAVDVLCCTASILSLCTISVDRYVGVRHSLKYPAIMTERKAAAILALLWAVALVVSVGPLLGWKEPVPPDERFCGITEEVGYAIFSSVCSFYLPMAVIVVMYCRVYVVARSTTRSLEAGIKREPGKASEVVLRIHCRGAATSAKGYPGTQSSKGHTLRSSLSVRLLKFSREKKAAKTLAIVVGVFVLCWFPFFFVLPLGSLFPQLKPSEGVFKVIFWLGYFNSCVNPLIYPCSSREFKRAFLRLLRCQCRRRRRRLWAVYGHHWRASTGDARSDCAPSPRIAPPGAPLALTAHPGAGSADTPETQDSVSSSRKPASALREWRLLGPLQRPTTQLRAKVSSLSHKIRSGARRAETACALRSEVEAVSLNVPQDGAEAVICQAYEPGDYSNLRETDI
T1 sequence (P43140 whole entry): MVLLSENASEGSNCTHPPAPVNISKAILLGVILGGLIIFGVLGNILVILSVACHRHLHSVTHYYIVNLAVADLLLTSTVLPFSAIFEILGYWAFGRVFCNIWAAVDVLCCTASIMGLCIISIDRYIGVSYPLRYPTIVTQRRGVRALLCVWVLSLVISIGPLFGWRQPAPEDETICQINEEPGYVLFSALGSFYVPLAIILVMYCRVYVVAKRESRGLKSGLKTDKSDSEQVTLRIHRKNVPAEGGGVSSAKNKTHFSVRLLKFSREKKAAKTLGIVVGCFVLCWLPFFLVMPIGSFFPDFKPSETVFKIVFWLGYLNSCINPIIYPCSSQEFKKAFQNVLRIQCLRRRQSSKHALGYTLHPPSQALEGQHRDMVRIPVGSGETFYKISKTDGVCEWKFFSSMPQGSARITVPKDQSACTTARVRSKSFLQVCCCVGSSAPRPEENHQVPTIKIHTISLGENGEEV

The species entered for data set [3] is Rattus norvegicus. The experiment in a line: Inhibition of conditioned avoidance response (CAR). Type of data set: functional. The gist of the method:
(§1)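 Rats trained to avoid an electric shock, test compound given orally, and block of the conditioned avoidance response scored. ED50 (mg/kg, po) with fiducial limits by the method of Berkson.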

For data set [4], the species on record is Rattus norvegicus. The experiment in a line: Compound was tested for the inhibition of apomorphine-induced stereotype. In kind it is functional. The gist of the method:
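In rats, oral test compound was scored for block of apomorphine-induced stereotypy as an in vivo dopamine-system measure. ED50 (mg/kg, po) and fiducial limits by Berkson's method.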

The next data set has as its target D(2) dopamine receptor (Rattus norvegicus, UniProt P61169). The experiment in a line: In vitro affinity for rat striatal Dopamine receptor D2 labeled with [3H]spiperone.
For data set [5], the system named is Mus musculus. Kind of data set: Compound was tested for inhibition of spontaneous motor activity in mouse when administered perorally. In kind it is functional. The conditions noted are these: po.
Data set [6] can be described thus: Lethal dose after peroral administration in mouse. In kind it is toxicity, organism-based. The conditions noted are these: in vivo, po.
Data set [7] deals with Rattus norvegicus. Kind of data set: Compound was tested for inhibition of spontaneous motor activity in rat when administered perorally. The conditions noted are these: po. In kind it is functional.
The subject of data set [8] is Mus musculus. Kind of data set: Compound was tested for inhibition of norepinephrine lethality in mouse when administered perorally. Particulars: po. Type of data set: functional. The gist of the method: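 Groups of 10 nonfasted male mice dosed orally with test compound (initial 100 mg/kg) or vehicle (distilled H2O or 0.5% methocel). Active compounds retested at lower doses, 10 mice/dose, for dose response. ED50 by Berkson's method.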

Data set [9] is filed under the species Rattus norvegicus. The experiment in a line: Compound was tested for inhibition of conditioned avoidance response (CAR ). In kind it is functional. The method, boiled down:
as §1

Data set [10] deals with Rattus norvegicus. Kind of data set: Compound was tested for inhibition of ethanol potentiation in rat when administered perorally. In kind it is functional. Particulars: po. The method, boiled down: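 Nonfasted male rats received test drug or vehicle (distilled H2O or 0.5% methocel). EtOH (10 mL of 20% solution/kg, ip) followed at 15, 30, 60 or 120 min post-drug; the vehicle group got it at 15 min. Rats were watched about 10–15 min for loss of righting reflex lasting 1 min. Dose response at peak time used 10/dose; ED50 by Berkson.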

Data set [11] has as its system Mus musculus. Kind of data set: Compound was tested for inhibition of physostigmine lethality in mouse when administered perorally. The conditions noted are these: po. Type of data set: functional. The gist of the method: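 Groups of 10 nonfasted male mice dosed orally with test compound (initial 100 mg/kg) or vehicle (distilled H2O or 0.5% methocel). At 30 min, physostigmine given ip at 1.25 mg/kg, and lethality followed for up to 1 h. Active compounds retested at lower doses, 10 mice/dose, for dose response. ED50 by Berkson's method.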

Chain of D(2) dopamine receptor (P61169 whole entry): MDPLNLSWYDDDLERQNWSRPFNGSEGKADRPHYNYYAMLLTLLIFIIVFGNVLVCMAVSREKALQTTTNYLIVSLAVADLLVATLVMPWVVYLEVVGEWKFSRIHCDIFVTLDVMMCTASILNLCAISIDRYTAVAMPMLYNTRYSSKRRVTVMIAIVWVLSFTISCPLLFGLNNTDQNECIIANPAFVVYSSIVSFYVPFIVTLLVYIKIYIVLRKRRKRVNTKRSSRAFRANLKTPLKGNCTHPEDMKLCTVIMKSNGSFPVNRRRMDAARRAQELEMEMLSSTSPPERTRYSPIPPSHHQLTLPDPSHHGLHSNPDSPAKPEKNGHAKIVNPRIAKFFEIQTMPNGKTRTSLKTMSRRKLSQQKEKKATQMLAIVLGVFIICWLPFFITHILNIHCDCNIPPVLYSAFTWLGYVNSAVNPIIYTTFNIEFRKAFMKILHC

A word on the ED50: it is the dose that gives a 50% effect, or the effect in half of the subjects. The term IC50 denotes the midpoint of a concentration-inhibition curve. Regarding `CN1CCN(CCCN2c3ccccc3Sc3ccc(C(F)(F)F)cc32)CC1` [TRIFLUOPERAZINE], the ED50 in the data set filed under Rattus norvegicus [1] was 3 mg/kg; in the data set listed under Rattus norvegicus [3], 6.9 mg/kg; in the data set filed under Rattus norvegicus [4], 6.5 mg/kg. Further, in data set [2], the IC50 is recorded as 350 nM.
In the case of `CC1CN(CCCCN2C(=O)CC3(CCCC3)CC2=O)CCN1c1nsc2ccccc12` (centres undefined), on D(2) dopamine receptor, the IC50 was 64 nM. In addition, the ED50 in the data set filed under Rattus norvegicus [3] was > 100 mg/kg.
What is called LD50 is the dose at which mortality reaches 50%. A low value points to a more toxic substance. In the case of `CN(C)CCCN1c2ccccc2Sc2ccc(Cl)cc21` [CHLORPROMAZINE], the ED50 came out at 4.1 mg/kg in the data set listed under Rattus norvegicus [1]; 3.6 mg/kg in the data set on Mus musculus [5]; 17.2 mg/kg with Rattus norvegicus [7]; 9.6 mg/kg in the data set filed under Rattus norvegicus [4]; 2.72 mg/kg in the data set on Mus musculus [8]. In data set [6], this compound returned an LD50 of 250 mg/kg.
For the compound `O=C1CC2(CCCC2)CC(=O)N1CCCCN1CCN(c2noc3ccccc23)CC1`, the results for the IC50 (on D(2) dopamine receptor; in data set [2]) were 25 nM and 7 nM, respectively. Moreover, the ED50 in the data set listed under Rattus norvegicus [1] worked out at 68.2 mg/kg; in the data set filed under Rattus norvegicus [3], 10.6 mg/kg; in the data set listed under Rattus norvegicus [4], 20.2 mg/kg.
Take `CCCC1(C)CC(=O)N(CCCCN2CCN(c3nsc4ccccc34)CC2)C(=O)C1.Cl`: the IC50 against D(2) dopamine receptor came out at 55 nM; in [2], 9 nM. The 50% effect level in the data set filed under Rattus norvegicus [9] (ED50) was put at a dose of 24.3 mg/kg.
Regarding `O=C(CCCN1CCC(O)(c2ccc(Cl)cc2)CC1)c1ccc(F)cc1` [HALOPERIDOL], the ED50 in the data set with Rattus norvegicus [10] is 0.28 mg/kg; in the data set listed under Rattus norvegicus [1], 0.58 mg/kg; with Mus musculus [5] it was 0.45 mg/kg; with Mus musculus [11], > 80 mg/kg; in the data set listed under Rattus norvegicus [3] it was 2.8 mg/kg; with Rattus norvegicus [7] it was 0.73 mg/kg. Besides, the ED50 was 0.5 mg/kg in the data set listed under Rattus norvegicus [4] and 26 mg/kg in the data set on Mus musculus [8]. This compound showed an LD50 in [6] of 500 mg/kg.
Consider `Cl.O=C1SC2(CCCC2)C(=O)N1CCCCN1CCN(c2nsc3ccccc23)CC1`, for which the IC50 at D(2) dopamine receptor was determined as 42 nM; in [2], 9 nM. Also, the ED50 was 45 mg/kg in the data set filed under Rattus norvegicus [1] and 11.6 mg/kg in the data set listed under Rattus norvegicus [9].
Turning to `O=C1CSC(=O)N1CCCCN1CCN(c2noc3ccccc23)CC1`, the values for the IC50 (against D(2) dopamine receptor; in data set [2]) were 240 nM and 1 nM, respectively. Besides, the ED50 was 11.7 mg/kg in the data set filed under Rattus norvegicus [1] and 8.3 mg/kg in the data set listed under Rattus norvegicus [3].
For the compound `Cl.c1ccc2c(N3CCNCC3)nsc2c1`, the values for the IC50 (on D(2) dopamine receptor; in data set [2]) were > 1000 nM and 510 nM, respectively. Besides, the ED50 in the data set filed under Rattus norvegicus [3] was > 100 mg/kg.
The matching figures for `O=C1CC2(CCCC2)CC(=O)N1CCCCN1CCN(c2noc3cc(Cl)ccc23)CC1`: 59 nM, 5 nM and 26 mg/kg.
The matching figures for `O=C1CC2(CCCC2)CC(=O)N1CCCN1CCN(c2nsc3ccccc23)CC1`: 145 nM, 3 nM and > 100 mg/kg.
Regarding `OC(CCCN1CCN(c2noc3ccccc23)CC1)c1ccc(F)cc1` (centres undefined), the results for the IC50 (on D(2) dopamine receptor; in data set [2]) were 30 nM and 2 nM, respectively. For the same compound, the results for the ED50 in the data set filed under Rattus norvegicus [1], in the data set listed under Rattus norvegicus [3] and in the data set filed under Rattus norvegicus [4] were 2.2 mg/kg, 1 mg/kg and 2.3 mg/kg, respectively.
Take `Cl.O=C1CSC(=O)N1CCCCN1CCN(c2nsc3ccccc23)CC1`: the half-inhibitory concentration (IC50) against D(2) dopamine receptor was 53 nM; in data set [2], 0.9 nM. For the same compound, it took a dose of 27.8 mg/kg to reach the 50% effect level in the data set listed under Rattus norvegicus [9] (ED50).
